According to PMC3312318 (Biochemistry, 2012):
Ends that are not written are not given here. Oregon Green 488 = Oregon Green 488 fluorophore

How the values were obtained:
[1] = test system: PICK1 PDZ domain; details: in words, ref [39], cited from earlier work
[2] = test system: PKCα; assay: In vitro phosphorylation by PKCα; assay type: biochemical; details: in words
Summary of the method: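 About 3 μg of purified untagged PICK1 variant was mixed with reaction buffer (Tris pH 7.5, MgCl2, CaCl2), PKC lipid activator, 10 ng PKCα and 2 μCi [γ-32P]ATP, then incubated 30 min at 30 °C. Reactions were stopped on ice with SDS loading buffer and run on SDS-PAGE. 32P and Coomassie bands were quantified, and the phosphorylation/protein density ratio was expressed relative to WT (100%). Mean ± SE, 3–5 experiments.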

[3] = test system: PKCα; assay: In vitro phosphorylation by PKCα after preincubation with lipid vesicles; assay type: biochemical; details: with vs without vesicles
Summary of the method: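 Purified untagged PICK1 (~3 μg) was preincubated 30 min on ice with 3 μg Folch fraction type I vesicles extruded to 100 nm, or without vesicles. It was then phosphorylated with 10 ng PKCα, PKC lipid activator, Mg2+/Ca2+ Tris reaction buffer (pH 7.5) and 2 μCi [γ-32P]ATP for 30 min at 30 °C. Read-out was 32P band density over Coomassie protein density.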

[4] = biological target: T1, PICK1 WT (protein interacting with C-kinase 1), rat (rat, UniProt Q9EP80 1-416); assay: fluorescence polarisation
T1 sequence (Q9EP80 whole entry): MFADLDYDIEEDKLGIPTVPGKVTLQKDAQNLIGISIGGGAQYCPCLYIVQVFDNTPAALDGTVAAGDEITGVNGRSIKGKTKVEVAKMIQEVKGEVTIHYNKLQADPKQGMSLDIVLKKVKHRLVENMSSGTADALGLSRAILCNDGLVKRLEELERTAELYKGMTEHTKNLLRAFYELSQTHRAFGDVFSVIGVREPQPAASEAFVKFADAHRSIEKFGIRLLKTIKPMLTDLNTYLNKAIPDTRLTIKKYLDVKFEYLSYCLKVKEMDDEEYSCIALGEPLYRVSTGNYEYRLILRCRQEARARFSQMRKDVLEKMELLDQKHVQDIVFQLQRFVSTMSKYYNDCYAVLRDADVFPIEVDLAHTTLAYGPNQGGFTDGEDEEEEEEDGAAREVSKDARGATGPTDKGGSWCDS

[5] = biological target: T2, PICK1 S77A, rat (rat, UniProt Q9EP80 1-416, S77A); assay: fluorescence polarisation
T2 sequence (Q9EP80 whole entry S77A): as the sequence (Q9EP80 whole entry) above, with S77A counted along it

[6] = biological target: T3, PICK1 S77D, rat (phosphomimic) (rat, UniProt Q9EP80 1-416, S77D); assay: fluorescence polarisation
T3 sequence (Q9EP80 whole entry S77D): as the sequence (Q9EP80 whole entry) above, with S77D counted along it

[7] = biological target: T1, PICK1 WT (protein interacting with …); assay: fluorescence polarisation; remark: listed apart in the source
[8] = biological target: T2, PICK1 S77A, rat; assay: fluorescence polarisation; remark: listed apart in the source
[9] = biological target: T3, PICK1 S77D, rat (phosphomimic); assay: fluorescence polarisation; remark: listed apart in the source

EVRQFTLRHWLKD [DAT C13 V to D]
interaction with the PICK1 PDZ domain ([1]; last residue changed to aspartate): disrupts the interaction with the PICK1 PDZ domain

OrG DAT C13: DAT C13 with an additional N-terminal cysteine residue coupled to the fluorophore Oregon Green 488 (C(Oregon Green 488)EVRQFTLRHWLKV)
affinity for the PICK1 PDZ domain [1]: highest affinity reported for the PICK1 PDZ domain

PICK1 A87L: PICK1 mutant (A87L) that cannot accommodate a peptide in the PDZ binding pocket
PKCα phosphorylation compared with PICK1 WT ([2]; n=3-5): phosphorylated to the same level as WT

PICK1 WT: purified rat PICK1, cleaved from GST with thrombin
PKCα in vitro phosphorylation ([2]; SDS-PAGE, 32P autoradiography, n=3): PICK1 is a substrate for PKCα | fold increase in phosphorylation on addition of lipid vesicles [3]: approximately 10 fold

NPQFVHPILQSAV [PKCα C13 (13 C-terminal residues of human protein kinase Cα)]
Ki [4]: 49 µM | Ki [5]: 28 µM | Ki [6]: 29 µM

EVRQFTLRHWLKV [DAT C13 (13 C-terminal residues of the human dopamine transporter)]
Ki [4]: 1.05 µM | Ki [5]: 1.5 µM | Ki [6]: 1.1 µM

EGYNVYGIESVKI [GluA2 C13 (13 C-terminal residues of human GluA2)]
Ki [4]: 7.6 µM | Ki [5]: 9.8 µM | Ki [6]: 8.8 µM

C(Oregon Green 488)EVRQFTLRHWLKV [OrG DAT C13 (DAT C13 with an additional N-terminal cysteine coupled to Oregon Green 488)]
binding result [7]: binds | binding result [8]: binds | binding result [9]: binds
